The source made the active and inactive calls. No cut-off for these calls is given here.
Experiments:
[1] = target: T1, Bcl-2-related protein A1 (Homo sapiens) (UniProt Q16548); assay: Binding affinity to recombinant human C-terminal His6-tagged Bcl2A1 (1 to 152 residues) expressed in Escherichia coli assessed as adduct formation at 25 uM measured after 5 hrs by LC-MS analysis
T1 sequence (whole entry): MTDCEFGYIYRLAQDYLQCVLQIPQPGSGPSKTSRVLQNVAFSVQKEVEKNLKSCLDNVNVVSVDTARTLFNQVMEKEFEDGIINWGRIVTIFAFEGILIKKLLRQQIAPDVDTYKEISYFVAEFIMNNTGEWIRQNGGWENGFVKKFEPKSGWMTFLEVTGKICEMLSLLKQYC
Procedure, shortened: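 Bcl2A1 (5 μM) reacted with electrophilic peptide (25 μM) at pH 7.2 for 5 h. Protein adducts analysed by mass spectrometry.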

[2] = Drug uptake in mitochondria of human U937 cells at 1 uM measured after 4 hrs using FITC-labeled compound by Hoechst and MitoTracker Deep Red dye-based confocal live cell microscopy; assay type: ADME; conditions: u-937, 4 h
Procedure, shortened: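 Live U937 lymphoma cells given FITC-labelled peptide (1 μM) for 4 h. Nuclei stained with Hoechst and mitochondria with MitoTracker; colocalization imaged by confocal microscopy.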

[3] = Cellular uptake in human U937 cells at 10 uM measured after 4 hrs by flow cytometry; assay type: ADME, cell-based; conditions: u-937, 4 h
[4] = Stability of the compound in DTT buffer at 50 uM and pH 7.2 measured after 1 to 17 hrs by mass spectra analysis; assay type: physicochemical; conditions: pH 7.2, 50 µM
Procedure, shortened: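 Peptide held in 1 mM dithiothreitol over several hours to follow its integrity.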

[5] = Metabolic stability in human serum at 25 uM measured up to 6 hrs; assay type: ADME
[6] = target: T1, Bcl-2-related protein A1 (Homo sapiens); conditions: 500 nM
Bcl-2-related protein A1 = target: T2, Bcl-2-related protein A1 (Homo sapiens, UniProt Q16548); assay: Inhibition of FITC-betaA-DIIRNIARHLAQVGDSMRSI-NH2 binding to recombinant human Bcl2A1 (1 to 152 residues) BH3 binding site expressed in Escherichia coli measured after 2 hrs by fluorescence polarization assay; conditions: for Ki: read-out: Ki(app)
T2 sequence (Q16548 whole entry): T1 sequence (whole entry)
Procedure, shortened: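 Competitive fluorescence polarization: Bcl2A1 (15 nM) with FITC-Bid tracer (5 nM), protein/tracer 3:1 to keep fluorescence measurable, exposed to increasing peptide concentrations for 2 h. IC50 read from inhibition curves; apparent Ki derived from it.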

[7] = target: T1, Bcl-2-related protein A1 (Homo sapiens); assay: Binding affinity to Bcl2A1 in human U937 cells assessed as Bcl2A1 modification at 5 to 50 uM measured after overnight incubation by Western blot analysis; assay type: cell-based; conditions: U-937
Procedure, shortened: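 Live U937 cells incubated with peptide for 24 h at 37 °C, then lysed. Covalent Bcl2A1 modification detected by Western blot.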

[8] = target: T1, Bcl-2-related protein A1 (Homo sapiens); conditions: 500 nM; remark: listed apart in the source
[9] = target: T1, Bcl-2-related protein A1 (Homo sapiens); assay: Reversible inhibition of FITC-betaA-DIIRNIARHLAQVGDSMRSI-NH2 binding to recombinant human Bcl2A1 (1 to 152 residues) BH3 binding site expressed in Escherichia coli preincubated for 1 hr with 2 fold diluted Bcl2A1 prior to FITC-betaA-DIIRNIARHLAQVGDSMRSI-NH2 addition measured every minute over 3.5 hrs by fluorescence polarization assay
Procedure, shortened: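 Bcl2A1 2-fold serially diluted (250 to 0.25 nM), preincubated 1 h with peptide at several protein/peptide ratios. FITC-Bid (5 nM) then added and fluorescence polarization recorded as titration binding curves. Buffer in place of peptide as control.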

[10] = target: T1, Bcl-2-related protein A1 (Homo sapiens); assay: Binding affinity to Bcl2A1 (unknown origin) overexpressed in human HeLa cells at 50 uM measured after 24 hrs by Western blot analysis; assay type: cell-based

Row | SMILES | Activity [1] | Stability [5] | IC50 (Bcl-2-related protein A1) [nM] | Ki (Bcl-2-related protein A1) [nM] | Activity [7] | other results
1 | C#CC(=O)NC[C@H](NC(=O)[C@@H](NC(C)=O)[C@@H](C)CC)C(=O)N[C@H](C(=O)N[C@@H](C)C(=O)N[C@@H](CCC(N)=O)C(=O)N[C@@H](CCC(=O)O)C(=O)N[C@@H](CC(C)C)C(=O)N[C@@H](CCCNC(=N)N)C(=O)N[C@@]1(C)CCCC=CCCC[C@@](C)(C(=O)N[C@@H](Cc2ccccc2)C(=O)N[C@@H](CC(N)=O)C(=O)N[C@@H](C)C(=O)N[C@@H](Cc2ccc(O)cc2)C(=O)N[C@@H](Cc2ccc(O)cc2)C(=O)N[C@@H](C)C(=O)N[C@@H](CCCNC(=N)N)C(=O)N[C@@H](CCCNC(=N)N)C(N)=O)NC(=O)[C@H](CC(=O)O)NC(=O)CNC(=O)[C@H]([C@@H](C)CC)NC1=O)[C@@H](C)CC | Active |  |  |  |  | 
2 | C=CC(=O)NC[C@H](NC(=O)[C@@H](NC(=O)CCCCCNC(=O)c1cc(N=C=S)ccc1-c1c2ccc(=O)cc-2oc2cc(O)ccc12)[C@@H](C)CC)C(=O)N[C@H](C(=O)N[C@@H](C)C(=O)N[C@@H](CCC(N)=O)C(=O)N[C@@H](CCC(=O)O)C(=O)N[C@@H](CC(C)C)C(=O)N[C@@H](CCCNC(=N)N)C(=O)N[C@@]1(C)CCCC=CCCC[C@@](C)(C(=O)N[C@@H](Cc2ccccc2)C(=O)N[C@@H](CC(N)=O)C(=O)N[C@@H](C)C(=O)N[C@@H](Cc2ccc(O)cc2)C(=O)N[C@@H](Cc2ccc(O)cc2)C(=O)N[C@@H](C)C(=O)N[C@@H](CCCNC(=N)N)C(=O)N[C@@H](CCCNC(=N)N)C(N)=O)NC(=O)[C@H](CC(=O)O)NC(=O)CNC(=O)[C@H]([C@@H](C)CC)NC1=O)[C@@H](C)CC |  |  |  |  |  | Drug uptake [2]: Active; Drug uptake [3]: Active
3 | CC[C@H](C)[C@H](NC(C)=O)C(=O)N[C@@H](Cc1c[nH]c2ccccc12)C(=O)N[C@H](C(=O)N[C@@H](C)C(=O)N[C@@H](CCC(N)=O)C(=O)N[C@@H](CCC(=O)O)C(=O)N[C@@H](CC(C)C)C(=O)N[C@@H](CCCNC(=N)N)C(=O)N[C@@]1(C)CCCC=CCCC[C@@](C)(C(=O)N[C@@H](Cc2ccccc2)C(=O)N[C@@H](CC(N)=O)C(=O)N[C@@H](C)C(=O)N[C@@H](Cc2ccc(O)cc2)C(=O)N[C@@H](Cc2ccc(O)cc2)C(=O)N[C@@H](C)C(=O)N[C@@H](CCCNC(=N)N)C(=O)N[C@@H](CCCNC(=N)N)C(N)=O)NC(=O)[C@H](CC(=O)O)NC(=O)CNC(=O)[C@H]([C@@H](C)CC)NC1=O)[C@@H](C)CC |  | Stable | 110 | 32 | Active | inhibition [9]: Active; Activity [10]: Active

Second part, led by results:

Row | Activity [1] | Stability [5] | IC50 (Bcl-2-related protein A1) [nM] | Ki (Bcl-2-related protein A1) [nM] | Activity [7] | SMILES | other results
4 | Active |  |  |  |  | CC[C@H](C)[C@H](NC(C)=O)C(=O)N[C@@H](CNC(=O)CCl)C(=O)N[C@H](C(=O)N[C@@H](C)C(=O)N[C@@H](CCC(N)=O)C(=O)N[C@@H](CCC(=O)O)C(=O)N[C@@H](CC(C)C)C(=O)N[C@@H](CCCNC(=N)N)C(=O)N[C@@]1(C)CCCC=CCCC[C@@](C)(C(=O)N[C@@H](Cc2ccccc2)C(=O)N[C@@H](CC(N)=O)C(=O)N[C@@H](C)C(=O)N[C@@H](Cc2ccc(O)cc2)C(=O)N[C@@H](Cc2ccc(O)cc2)C(=O)N[C@@H](C)C(=O)N[C@@H](CCCNC(=N)N)C(=O)N[C@@H](CCCNC(=N)N)C(N)=O)NC(=O)[C@H](CC(=O)O)NC(=O)CNC(=O)[C@H]([C@@H](C)CC)NC1=O)[C@@H](C)CC | 
5 |  | Stable | 8.5 | < 0.1 | Active | C=CC(=O)NC[C@H](NC(=O)[C@@H](NC(C)=O)[C@@H](C)CC)C(=O)N[C@H](C(=O)N[C@@H](C)C(=O)N[C@@H](CCC(N)=O)C(=O)N[C@@H](CCC(=O)O)C(=O)N[C@@H](CC(C)C)C(=O)N[C@@H](CCCNC(=N)N)C(=O)N[C@@]1(C)CCCC=CCCC[C@@](C)(C(=O)N[C@@H](Cc2ccccc2)C(=O)N[C@@H](CC(N)=O)C(=O)N[C@@H](C)C(=O)N[C@@H](Cc2ccc(O)cc2)C(=O)N[C@@H](Cc2ccc(O)cc2)C(=O)N[C@@H](C)C(=O)N[C@@H](CCCNC(=N)N)C(=O)N[C@@H](CCCNC(=N)N)C(N)=O)NC(=O)[C@H](CC(=O)O)NC(=O)CNC(=O)[C@H]([C@@H](C)CC)NC1=O)[C@@H](C)CC | Stability [4]: Stable; inhibition [6]: Active; T1/2 [8]: 28 min

— ChEMBL document CHEMBL3875227, “Electrophilic Helical Peptides That Bond Covalently, Irreversibly, and Selectively in a Protein-Protein Interaction Site” (ACS Med Chem Lett, 2017)
